Assay outcomes as filed in PubChem.
MEKK2 WT-MEK5: raises or lowers MEK5 binding to wildtype human MEKK2 PB1 domain; Q9Y2U5; AID 1531; 1.1% of 290,000 active; bead flow cytometry, Alexa488-MEK5 binding to MEKK2 WT; actives lie on both sides; binding response (% of control), % at 10 µM; in the data active = binding response below about 67% or above about 130%
MEKK3 PB1 HTS: modulators (inhibitors or enhancers) of MEK5 binding to human MEKK3 PB1 domain; bead-based flow cytometry, Alexa488-MEK5 binding to MEKK3; actives lie on both sides; 0 = blocked by unlabeled MEK5, 100 = vehicle; binding response (% of control), % at 10 µM; 1.4% of 290,000 active; AID 1529;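 active = binding response more than 3 SD above or below the average of its plate-row segment, actives on both sides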;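 note: Alexa488 bead fluorescence after subtracting the streptavidin-only scavenger bead signal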
Target sequence (Q99759 whole entry, looked up, the tested form may be a part): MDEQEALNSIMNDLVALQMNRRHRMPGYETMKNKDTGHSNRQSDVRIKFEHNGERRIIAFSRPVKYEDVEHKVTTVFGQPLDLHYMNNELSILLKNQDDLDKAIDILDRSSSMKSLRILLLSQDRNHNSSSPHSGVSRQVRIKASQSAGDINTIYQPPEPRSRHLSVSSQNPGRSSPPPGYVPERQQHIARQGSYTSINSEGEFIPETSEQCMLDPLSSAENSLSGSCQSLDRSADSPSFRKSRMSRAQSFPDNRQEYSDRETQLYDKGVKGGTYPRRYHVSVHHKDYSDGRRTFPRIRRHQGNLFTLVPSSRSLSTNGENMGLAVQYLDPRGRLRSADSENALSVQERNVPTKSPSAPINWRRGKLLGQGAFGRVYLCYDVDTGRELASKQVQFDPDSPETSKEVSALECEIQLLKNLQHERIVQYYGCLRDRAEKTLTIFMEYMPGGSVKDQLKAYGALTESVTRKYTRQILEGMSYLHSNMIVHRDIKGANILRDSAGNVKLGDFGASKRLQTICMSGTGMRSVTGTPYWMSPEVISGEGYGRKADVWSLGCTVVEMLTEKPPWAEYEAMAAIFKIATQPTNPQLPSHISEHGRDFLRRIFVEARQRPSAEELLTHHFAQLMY
Arrestin-AP2 inh: human beta-arrestin and AP2 interaction inhibition; FITC-arrestin peptide / GST-AP2 beads, flow cytometry; AP2 beta2 appendage carries R879A mutation; inhibition, % at 10 µM; 0.31% of 340,000 active;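 active = inhibition above a set limit, near 3 SD of compounds lacking own fluorescence, cut at about 54% in these data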;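 note: plate controls were DMSO wells for no effect and 5 µM unlabelled arrestin peptide for full effect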
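Measured by: flow cytometry, FL1 (488/535 nm); Material: AP2 appendage R879A on GSH beads; Evaluation: percent response; Timing: pre-incubation 12 min, peptide binding 1 h, room temperature; Also added: 50 nM FITC-arrestin peptide; Medium: PBS with 0.05% Tween 20 and 0.1% BSA.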
MEKK2 mut-MEK5: signal of MEK5 binding to mutant human MEKK2 PB1 domain; bead flow cytometry, Alexa488-MEK5 binding to MEKK2 mutant; percent response, % at 10 µM; 0.35% of 290,000 active; in the data active = percent response above about 24%, passing the limit was not always enough
MEKK2wt confirm: raises or lowers MEK5 binding to wildtype human MEKK2, retest | bead flow cytometry, Alexa488-MEK5 binding to MEKK2 WT; actives lie on both sides | 2.4% of 5,900 active | shares compounds with MEKK3 PB1 HTS | binding response (% of control), % at 10 µM | AID 1892; in the data active = binding response below about 16% or above about 210%; inactive = in between
MEKK2mut-MEK5: signal of MEK5 binding to mutant human MEKK2, retest | shares compounds with MEKK3 PB1 HTS | bead flow cytometry, Alexa488-MEK5 binding to MEKK2 mutant | AID 1893 | 2% of 5,900 active | percent response, % at 10 µM; in the data active = percent response mostly above about 71%, no sharp cut-off; inactive = mostly below about 38%;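 note: higher means compound restores mutant binding toward wildtype level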
MEKK3 confirm: MEKK3-MEK5 PB1 inhibition, single concentration confirmation; shares compounds with MEKK3 PB1 HTS; bead flow cytometry, Alexa488-MEK5 binding to MEKK3; active compounds read low; binding response (% of control), % at 10 µM; 1.8% of 5,900 active;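 active = binding response below 72% of control, or above a set upper limit, though filed actives all read lower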;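 note: 100% = DMSO only wells and 0% = binding blocked by excess unlabeled MEK5; lower values mean stronger disruption of MEK5 binding to MEKK3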
Starred values were filed as active, the others as inactive; / = no result given; ! = not active in a repeat; [ ] = remark or other dose. The list is not random: actives were taken first. Their share in the collection is about 2.3%.

SMILES	MEKK2 WT-MEK5	MEKK3 PB1 HTS	Arrestin-AP2 inh	MEKK2 mut-MEK5	MEKK2wt confirm	MEKK2mut-MEK5	MEKK3 confirm
CCC(OC(=O)C1=Cc2ccccc2OC1)C(=O)NC1CCCC1 (stereo not given)	114	126*	5	11	97	0	102
COc1cc(O)c(C(CC(=O)N2CCCC(C)C2)c2ccc(N(C)C)cc2)c(OC)c1 (stereo not given)	158*	127	-6	2	103	0	101
CN1CCN(S(=O)(=O)c2ccc(NC(=O)c3ccc(Br)s3)cc2)CC1	138*	114	27	13	118	15	109
COc1ccc2c(c1)[nH]c1c(N3CCN(Cc4ccc5c(c4)OCO5)CC3)ncnc12	152*	114	9	8	146	33	107
CCn1c(=O)n(CC)c2cc(NC(=O)C(C)c3ccccc3)c(Br)cc21 (stereo not given)	102	99	-8	3	/	/	/
O=C(c1sc(N2CCOCC2)nc1-c1ccccc1)N1CCCCC1	104	131*	9	0	98	4	104
Cc1cc(C)nc(NC(=NCCc2c[nH]c3ccccc23)NC(=O)Nc2ccccc2)n1	93	100	1	4	/	/	/
N#Cc1nc(COc2ccccc2F)oc1NCCCn1ccnc1	2.0*[inhibitor]	1.0*[inhibitor]	26	-26	97	2	93
CCCCCc1cc(=O)oc2c(C(CCN3CCCC(C)C3)c3cc(OC)c(OC)c(OC)c3)c(OC)cc(OC)c12 (stereo not given)	163*	115	-5	29*	203	45	110
CC(=O)c1cccc(NC(=O)CSc2nc3ccccc3c(=O)n2CCCN2CCOCC2)c1	/	/	-4	/	/	/	/
O=C(c1ccc(-n2cncn2)c([N+](=O)[O-])c1)N1CCN(S(=O)(=O)c2ccc(F)c(F)c2)CC1	/	/	10	/	/	/	/
O=C(NC1CC2CCCC(C1)N2Cc1ccccc1)C1CCCCC1 (stereo not given)	130	146*	35	6	96	-6	100
O=C(Nc1ccon1)c1cccc(C(F)(F)F)c1	77	70*[inhibitor]	-6	-3	96	-4	102
CSCCC(NC(=O)c1ccccc1)C(=O)Nc1ccc(NC(C)=O)cc1 (stereo not given)	99	103	/	-1	/	/	/
CCn1cc(CN2CCc3c([nH]c4ccccc34)C2c2cccc(OC)c2OC)c(C)n1 (stereo not given)	90	95	-13	-5	/	/	/
O=C(Nc1cccc(Cl)c1)Nc1cc(S(=O)(=O)N2CCCCC2)ccc1Cl	131	102	29	78*	124	1	103
COc1ccc2[nH]c3c(c2c1)CCN1C(=O)C(CC(=O)NCCC2=CCCCC2)C[C@H](C(=O)N2CCCCC2)[C@@]31C (stereo not given in full)	/	/	14	/	/	/	/
CC1CCN(C(=O)c2[nH]cnc2C(=O)Nc2ccon2)CC1	/	/	14	/	/	/	/
O=C(Nc1ncc2c(n1)-c1ccccc1CC2)c1cccs1	101	109	16	1	/	/	/
CS(=O)(=O)NN1C(=O)c2ccccc2NC1c1cc2ccccc2nc1Cl (stereo not given)	108	132*	-5	0	83	-14	79
Cn1c(CC(=O)Nc2ccccc2)c(Sc2ccccc2)c2ccccc21	121	139*	-1	2	108	-6	104
CCCC(=O)NCCc1nc2cc([N+](=O)[O-])ccc2n1C	77	80	-3	-2	/	/	/
Cc1ccc2cc(C#N)c(SCC(=O)N3CCCC3)nc2c1	43*[inhibitor]	45*[inhibitor]	33	-11	94	-8	95
O=C(NC1CCS(=O)(=O)C1)/C(=C\c1ccccc1)NC(=O)c1ccccc1 (stereo not given)	108	147*	-24	0	105	7	106
CC1CCN(CCCNC(=O)C2CCN(S(=O)(=O)N3CCC4(CC3)OCCO4)CC2)CC1	107	105	-20	10	/	/	/
SMILES	MEKK2 WT-MEK5	MEKK3 PB1 HTS	Arrestin-AP2 inh	MEKK2 mut-MEK5	MEKK2wt confirm	MEKK2mut-MEK5	MEKK3 confirm
Cc1c(Cl)cnc(NC(=O)COC(=O)Cc2coc3ccc4ccccc4c23)c1Cl	102	131*	-9	0	80	-14	84
CCN1/C(=C/C=C/C=C/c2sc3ccccc3[n+]2CC)Sc2ccccc21	15*[inhibitor]	18*[inhibitor]	/	-8	40	-28	26*
COc1ccccc1-c1cc(C(=O)NC2CCN(C)CC2)c2ccc(Cl)c(C)c2n1	155*	105	-6	28*	132	25	108
CCCN1CCC(=O)N(CCOc2ccccc2)CC1	101	105	-7	4	/	/	/
CCCNC(=O)c1cc(S(=O)(=O)N2CCCCC2)ccc1N1CCOCC1	/	/	20	/	/	/	/
CCC(C)NC(=O)C1CCN(S(=O)(=O)c2ccc(-n3cnnn3)cc2)CC1 (stereo not given)	99	100	22	1	/	/	/
CCCOc1ccc(C(=O)CCC(=O)OCC(=O)N2CCN(S(=O)(=O)c3ccc(C)cc3C)CC2)cc1	/	/	-5	/	/	/	/
O=C(CCS(=O)(=O)c1cccc2nonc12)NCc1ccc(Cl)cc1	99	100	11	1	/	/	/
O=S(=O)(c1ccc(Cl)cc1)N1CCN(c2ncnc3sccc23)CC1	/	/	5	/	/	/	/
c1ccc(-c2nc(-c3ccco3)n3ccccc23)cc1	58*[inhibitor]	92	26	-1	101	-10	98
COCCn1c(SCC(=O)Nc2cc(C)nn2-c2ccccc2)nnc1-c1ccncc1	105	109	-8	1	/	/	/
COc1ccc(OC)c(C(=O)CC2OC(=O)c3ccccc32)c1 (stereo not given)	110	111	1	5	/	/	/
CCC(C)(C)NC(=O)/C=C/c1cnc2ccccc2n1	94	96	14	-1	/	/	/
CSC(=NC#N)N1CCN(C(=NC#N)SC)CC1	1.0*[inhibitor]	2.0*[inhibitor]	-2	-60	98	-6	99
CCOC(=O)C1=C(C)NC2=C(C(=O)CC(c3cccs3)C2)C1c1cccs1 (stereo not given)	79	72*[inhibitor]	-2	3	96	0	101
CC[n+]1c(/C=C2\Sc3ccccc3N2C)ccc2cccc(C)c21	/	47*[inhibitor]	-36	76*	41	-21	83
CCOC(=O)C(NCCc1ccccc1F)(NC(C)=O)C(F)(F)F (stereo not given)	97	96	/	0	/	/	/
CSc1ncc(Cl)c(C(=O)Nc2cccc3ccccc23)n1	102	128*	9	0	101	-2	99
